From ChEMBL document CHEMBL3351571, “Peptidomimetics of Arg-Phe-NH2 as small molecule agonists of Mas-related gene C (MrgC) receptors” (Bioorg Med Chem, 2014)
Active and inactive are the calls of the source. The calls are words filed in the database; no cut-off is given here. Square brackets hold non-standard residues; d marks the D form. Peptide text beside a SMILES is read from it. dPhe(4-guanidino) = N=C(N)Nc1ccc(C[C@@H](N)C(=O)O)cc1; Phe(4-guanidino) = N=C(N)Nc1ccc(C[C@H](N)C(=O)O)cc1

Assays:
Type in all cases: cell-based
[1] = target: T1, Mas-related G-protein coupled receptor member X1 (Rattus norvegicus, UniProt Q8R4G1); test: Agonist activity at rat MrgX1 transfected in HEK293 cells by FLIPR assay
T1 sequence (Q8R4G1 whole entry): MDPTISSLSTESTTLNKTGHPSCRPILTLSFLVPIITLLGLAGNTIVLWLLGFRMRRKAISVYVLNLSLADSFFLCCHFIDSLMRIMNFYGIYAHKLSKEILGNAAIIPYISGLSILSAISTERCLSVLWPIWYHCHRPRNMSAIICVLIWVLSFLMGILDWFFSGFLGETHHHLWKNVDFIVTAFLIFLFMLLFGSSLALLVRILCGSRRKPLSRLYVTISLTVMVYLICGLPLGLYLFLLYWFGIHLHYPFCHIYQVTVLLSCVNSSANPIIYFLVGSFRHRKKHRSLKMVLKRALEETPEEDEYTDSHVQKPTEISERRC
Method in brief: (§1)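 Rodent Mrg receptors were transiently transfected into HEK293 or KNRK cells, which were plated at 25,000 cells/well and imaged 2 days later. Cells were loaded with 2 μM Fluo 4AM and 1% Trypan Red in HBSS for 50 min at 37°C, then held 10 min at room temperature.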

[2] = target: T2, Mas-related G-protein coupled receptor member X1 (Homo sapiens, UniProt Q96LB2); test: Agonist activity at human MrgX1 transfected in HEK293 cells by FLIPR assay
Method in brief: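 Human MrgX1 stably expressed in HEK293 cells, plated at 25,000 cells/well 2 days before imaging. Cells loaded with 2 μM Fluo 4AM plus 1% Trypan Red in HBSS for 50 min at 37°C, then equilibrated 10 min at room temperature. Serial dilutions in HBSS added alongside BAM 8-22 (positive) and HBSS (negative) controls.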

[3] = target: T3, Mas-related G-protein coupled receptor member X1 (Mus musculus, UniProt Q8CIP3); test: Agonist activity at mouse MrgC11 transfected in HEK293 cells by FLIPR assay; method in brief: as §1
T3 sequence (Q8CIP3 whole entry): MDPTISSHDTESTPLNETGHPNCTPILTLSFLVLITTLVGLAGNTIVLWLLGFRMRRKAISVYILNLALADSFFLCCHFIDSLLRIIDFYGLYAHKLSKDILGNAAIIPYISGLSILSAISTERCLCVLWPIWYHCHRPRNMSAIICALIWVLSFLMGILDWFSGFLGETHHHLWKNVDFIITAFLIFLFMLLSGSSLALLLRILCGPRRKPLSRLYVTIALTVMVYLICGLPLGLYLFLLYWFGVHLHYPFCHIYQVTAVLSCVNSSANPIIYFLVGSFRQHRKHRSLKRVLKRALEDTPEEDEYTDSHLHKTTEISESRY

[4] = target: T2, Mas-related G-protein coupled receptor member X1; test: Antagonist activity at human MrgX1 transfected in HEK293 cells at 200 uM by FLIPR assay

T2 sequence (Q96LB2 whole entry): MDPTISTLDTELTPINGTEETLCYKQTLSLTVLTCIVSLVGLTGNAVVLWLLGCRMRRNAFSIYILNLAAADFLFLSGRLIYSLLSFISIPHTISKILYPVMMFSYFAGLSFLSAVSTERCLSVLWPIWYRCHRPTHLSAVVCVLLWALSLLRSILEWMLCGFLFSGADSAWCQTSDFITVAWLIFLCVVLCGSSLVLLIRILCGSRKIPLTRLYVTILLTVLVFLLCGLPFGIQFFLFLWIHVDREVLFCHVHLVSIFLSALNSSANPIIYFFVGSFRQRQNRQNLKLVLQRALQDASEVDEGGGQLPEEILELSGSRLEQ

Row | Compound | EC50 [1] [µM] | EC50 [2] [µM] | EC50 [3] [µM] | Activity [4]
1 | N=C(N)NC[C@@H]1CN[C@H](C(=O)N[C@@H](Cc2ccccc2)C(N)=O)C1 | > 100 | > 100 | 0.501 | 
2 | N=C(N)N1CCC(C(N)C(=O)N[C@@H](Cc2ccccc2)C(N)=O)CC1 (some centres undefined) | 3.98 | > 100 | 0.794 | 
3 | N=C(N)Nc1ccc(C[C@H](N)C(=O)N[C@@H](Cc2ccccc2)C(N)=O)cc1 (H-[Phe(4-guanidino)]-Phe-NH2) | 50.1 | > 100 | 15.8 | 

Next, values leading:

Row | EC50 [1] [µM] | EC50 [2] [µM] | EC50 [3] [µM] | Activity [4] | Compound
4 | > 100 | > 100 | 7.94 |  | N=C(N)N[C@@H]1CN[C@H](C(=O)N[C@@H](Cc2ccccc2)C(N)=O)C1
5 | > 2 | 0.0251 | > 2 |  | COc1ccc(-c2ccc(C(=O)Nc3cccc(Cn4ncc(N5CCNCC5)cc4=O)c3C)cc2)cn1
6 | 0.631 | > 100 | 1.26 | inactive | N=C(N)Nc1ccc(C[C@@H](N)C(=O)N[C@@H](Cc2ccccc2)C(N)=O)cc1 (H-[dPhe(4-guanidino)]-Phe-NH2)
